{"source": "ChEMBL document CHEMBL1122207", "about": "“Antitumor agents. 2. Bisguanylhydrazones of anthracene-9,10-dicarboxaldehydes” (1982)", "type_in_all_cases": "functional", "key": {"Mus musculus [1]": {"system": "Mus musculus", "assay": "Percent increase in median life span of BDF1 mice with P-388 leukemia at dose 12.5 mg/kg administered intraperitoneally; Range is 100-120% 1, 5, 9 days of ip treatment relative to tumor inoculation", "settings": "BDF1, P388, ip, 216 h, route intraperitoneal", "in_short": "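BDF1 or CDF1 mice given 10^6 ascitic leukemia cells ip, then dosed ip on days 1, 5 and 9. Read-out is percent increase in life span versus untreated controls. Cures were scored as survivors/total at 30 days; when cures reached 50% or more, the run was extended until a specific ILS could be calculated. T/C ≥125% counted as significant.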"}, "Mus musculus [2]": {"system": "Mus musculus", "assay": "Percent increase in median life span of BDF1 mice with advanced L-1210 leukemia at dose 12.5 mg/kg administered intraperitoneally; treatment day +2 iv", "settings": "L1210"}, "Mus musculus [3]": {"organism": "Mus musculus", "assay": "Cures is the number of survivors of the total treated mice (6) with advanced L-1210 leukemia, at 30 days.", "in_short": "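Advanced L-1210 leukemia, with ip treatment on days 5, 9 and 13 relative to tumor inoculation.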"}, "Mus musculus [4]": {"organism": "Mus musculus", "assay": "Cures is the number of survivors of the total treated animals(12 mice) with P-388 leukemia, at 30 days.", "in_short": "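BDF1 or CDF1 mice given 10^6 ascitic P-388 leukemia cells ip, then treated ip on days 1, 5 and 9. Cures are survivors over total treated at 30 days.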"}, "Mus musculus [5]": {"organism": "Mus musculus", "assay": "Cures is the number of survivors of the total treated mice (10) with B-16 melanoma, at 60 days.", "in_short": "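BDF1 mice were implanted ip with a homogenate from 0.05 g of B-16 melanoma and dosed ip on days 1-9. Cures are survivors over total at 60 days.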"}, "Mus musculus [6]": {"system": "Mus musculus", "assay": "Percent increase in median life span of BDF1 mice with B-16 melanoma at dose 6.2 mg/kg administered intraperitoneally; 1-9 days of ip treatment relative to tumor inoculation", "settings": "BDF1, B16, ip, route intraperitoneal", "in_short": "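BDF1 mice were implanted ip with a homogenate from 0.05 g of B-16 melanoma. Ip dosing ran on days 1-9, starting 24 h after implant, in dose-response studies following NCI protocols. The read-out was percent increase in life span (ILS). T/C ≥125% was taken as significant.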"}}, "data": [{"smiles": "CC1(C)CNC(N/N=C/c2c3ccccc3c(/C=N/NC3=NCC(C)(C)N3)c3ccccc23)=N1.Cl.Cl", "values": [{"measurement": "ILS at 12.5 mg/kg", "setting": "Mus musculus [1]", "result": 100, "unit": "%"}, {"measurement": "ILS at 12.5 mg/kg", "setting": "Mus musculus [2]", "result": 28, "unit": "%"}, {"measurement": "Cures", "setting": "Mus musculus [3]", "result": 0}, {"measurement": "Cures", "setting": "Mus musculus [4]", "result": 0}, {"measurement": "Cures", "setting": "Mus musculus [5]", "result": 5}, {"measurement": "ILS at 6.2 mg/kg", "setting": "Mus musculus [6]", "result": "> 248", "unit": "%"}]}]}
